Results reported in ChEMBL document CHEMBL1158099, “A chemical study of cyclic depsipeptides produced by a sponge-derived fungus” (J Nat Prod, 2006).
Values after ≈ are worked out from the molar mass of the structure shown. Starred links: 1 amine or outer side, 2 acyl side, 3 side chain; linkers in the order of their positions; H or OH if unused. Non-standard residues stand in square brackets, D forms with d. Residues, ends and D or L forms follow the SMILES beside them. X1 = CC(C)(O)[C@H](O[*:1])C(=O)[*:2]; dNMeF = CN[C@H](Cc1ccccc1)C(=O)O; Hica(2S) = CC(C)C[C@H](O)C(=O)O; Hiv = CC(C)[C@H](O)C(=O)O; NMeA = CN[C@@H](C)C(=O)O

Tests used:
[1] = Cytotoxicity against human H125 cells by disk diffusion soft agar colony formation assay; type: functional
In short: (§1)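 Cell-based soft agar disk diffusion assay, applied to extracts, partition fractions and pure compounds. Read-out is the inhibition zone in zone units. The panel covers solid tumour cells (Colon 38, Colon H116, Lung H125), leukaemia cells (L1210, CEM) and normal CFU-GM. A sample counts as solid-tumour selective when the solid tumour zone exceeds the leukaemia or normal cell zone by more than 250 units.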

MC-38 = experiment: Cytotoxicity against mouse C38 cells by disk diffusion soft agar colony formation assay; type: functional; in short: as §1
[2] = Cytotoxicity against human H116 cells by disk diffusion soft agar colony formation assay; type: functional; in short: as §1
Enterococcus durans = experiment: Antibacterial activity against Enterococcus durans; type: functional
[3] = Cytotoxicity against human CFU-GM cells by disk diffusion soft agar colony formation assay; type: cell-based; in short: as §1
[4] = Cytotoxicity against mouse CFU-GM cells by disk diffusion soft agar colony formation assay; type: cell-based; in short: as §1
[5] = tested on: Staphylococcus epidermidis; experiment: Antibacterial activity against Staphylococcus epidermidis; type: functional
L1210 = experiment: Cytotoxicity against mouse L1210 cells by disk diffusion soft agar colony formation assay; type: functional; in short: as §1
CCRF-CEM = experiment: Cytotoxicity against human CEM cells by disk diffusion soft agar colony formation assay; type: cell-based; in short: as §1

Row | MIC (Enterococcus durans) | MIC [5] | SMILES | Activity [1] | Activity (MC-38) | Activity [2] | Activity [3] | Activity [4] | Activity (L1210) | Activity (CCRF-CEM)
1 | 100 µg/mL (≈ 162 µM) | 100 µg/mL (≈ 162 µM) | CC(C)C[C@@H]1OC(=O)[C@H](C)NC(=O)[C@H](C(C)(C)O)OC(=O)[C@H](C)N(C)C(=O)[C@@H](C)NC(=O)[C@@H](Cc2ccccc2)N(C)C1=O [GUANGOMIDE A] (cyclo(A[Hica(2S)][dNMeF][dA][NMeA][X1])) | 0 Zone units | 0 Zone units | 50 Zone units | Not Active | Not Active | 0 Zone units | –
2 | – | – | C[C@H]1CCC/C=C/[C@@H]2C[C@H](O)C[C@H]2[C@H](O)/C=C/C(=O)O1 [BREFELDIN A] | 600 Zone units | 150 Zone units | 900 Zone units | 1000 Zone units | Not Active | 0 Zone units | 0 Zone units
3 | 100 µg/mL (≈ 166 µM) | 100 µg/mL (≈ 166 µM) | CC(C)C[C@@H]1OC(=O)[C@H](C)NC(=O)[C@H](C(C)C)OC(=O)[C@H](C)N(C)C(=O)[C@@H](C)NC(=O)[C@@H](Cc2ccccc2)N(C)C1=O [GUANGOMIDE B] (cyclo(A[Hica(2S)][dNMeF][dA][NMeA][Hiv])) | – | – | – | – | – | – | –
